The source made the active and inactive calls. The rule behind the calls is not given here.
Experiments:
[1] = target: T1, Glutathione reductase, mitochondrial (Homo sapiens) (UniProt P00390); assay: Inhibition of recombinant human GR oxidoreductase activity by DTNB-reagent based spectrophotometric method
T1 sequence (whole entry): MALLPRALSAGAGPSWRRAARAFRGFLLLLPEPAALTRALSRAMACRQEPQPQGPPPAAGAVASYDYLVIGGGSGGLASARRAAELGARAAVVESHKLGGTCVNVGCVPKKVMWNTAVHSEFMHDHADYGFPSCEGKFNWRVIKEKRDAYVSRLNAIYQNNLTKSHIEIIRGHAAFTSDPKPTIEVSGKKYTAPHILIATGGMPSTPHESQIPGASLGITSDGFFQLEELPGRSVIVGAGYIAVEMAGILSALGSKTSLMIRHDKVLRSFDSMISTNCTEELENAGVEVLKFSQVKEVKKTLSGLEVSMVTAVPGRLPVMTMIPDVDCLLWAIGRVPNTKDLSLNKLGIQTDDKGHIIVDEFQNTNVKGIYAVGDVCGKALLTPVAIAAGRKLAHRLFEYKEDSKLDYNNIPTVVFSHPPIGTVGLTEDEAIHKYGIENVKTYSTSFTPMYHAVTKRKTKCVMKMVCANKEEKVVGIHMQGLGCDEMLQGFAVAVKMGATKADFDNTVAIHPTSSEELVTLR
How it was run: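 Recombinant hGR (7 nM) assayed at 37 °C in 40 mM HEPES pH 7.5 with 1 mM EDTA, 60 μM NADP+, 150 μM DTNB, 50 μM GSSG, 300 μM NADPH and 1.75% DMSO. TNB formation followed at 412 nm; at least three independent experiments, nonlinear regression.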

[2] = Drug uptake in Leishmania infantum promastigotes at 25 uM after 1 hr by fluorescence microscopy analysis; format: ADME; conditions: in vivo
How it was run: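 Log-phase promastigotes exposed to 25 μM compound for 1 h at 26 °C, fixed in […], mounted on polylysine slides and imaged by fluorescence microscopy for blue compound fluorescence.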

[3] = Selectivity index, ratio of EC50 for human HepG2 cells to EC50 for promastigote stage of Leishmania infantum MCAN/ES/89/IPZ229/1/89 infected in human HepG2 cells; format: toxicity, cell-based; conditions: read-out: Ratio EC50
[4] = Selectivity index, ratio of EC50 for human HepG2 cells to EC50 for axenic amastigote stage of Leishmania infantum MCAN/ES/89/IPZ229/1/89 infected in human HepG2 cells; format: toxicity, cell-based; conditions: read-out: Ratio EC50
[5] = tested on: THP-1; assay: Cytotoxicity against human THP-1 cells at 75 uM by LDH assay; format: cell-based; conditions: thp-1, 75 µM
How it was run: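 PMA-differentiated (100 ng/mL, 24 h) THP-1 macrophages infected with GFP-expressing amastigotes were exposed to compound, and viability was measured by LDH activity. The maximum concentration assayed was 75 μM. Three independent experiments.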

[6] = target: Trypanothione reductase (Leishmania infantum) (UniProt A4HSF7); assay: Inhibition of recombinant His-FLAG-tagged Leishmania infantum TryR dimerization expressed in Escherichia coli […] assessed as reduction in TryR dimer at 20 uM using TS2 as substrate after 16 hrs by ELISA relative to control
How it was run: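 HIS-FLAG-tagged LiTryR at 400 nM incubated 16 h at 37 °C in 300 mM NaCl, 50 mM Tris pH 8.0 with 3.12–75 μM compound, then centrifuged. Supernatant captured on anti-FLAG plates and detected with anti-HIS-HRP and OPD at 490 nm.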

Trypanothione reductase (Leishmania infantum), sequence (A4HSF7 as listed by the source): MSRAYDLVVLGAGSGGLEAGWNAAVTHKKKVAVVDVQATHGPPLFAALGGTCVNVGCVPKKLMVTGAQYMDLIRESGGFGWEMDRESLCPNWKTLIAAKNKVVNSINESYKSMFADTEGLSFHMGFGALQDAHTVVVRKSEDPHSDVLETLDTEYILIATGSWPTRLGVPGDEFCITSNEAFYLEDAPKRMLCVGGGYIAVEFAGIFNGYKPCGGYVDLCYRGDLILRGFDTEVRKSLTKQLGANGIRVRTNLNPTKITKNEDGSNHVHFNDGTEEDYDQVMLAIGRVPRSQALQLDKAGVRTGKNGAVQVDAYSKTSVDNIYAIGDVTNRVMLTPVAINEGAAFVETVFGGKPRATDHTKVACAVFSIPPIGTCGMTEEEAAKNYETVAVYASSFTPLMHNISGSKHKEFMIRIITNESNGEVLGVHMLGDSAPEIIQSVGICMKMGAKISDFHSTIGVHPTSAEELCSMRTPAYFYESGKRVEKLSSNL

SMILES	inhibition [1]	selectivity ratio [4]	other results
NCCCCc1cn(-c2ccc(-c3nc(CCc4ccccc4)cs3)c(OCCN3CCNC3=O)c2)nn1.O=C(O)C(F)(F)F	inactive		Drug uptake [2]: Active
COc1cc(-n2cc(CCCCN)nn2)ccc1-c1nc(CCc2ccccc2)cs1			selectivity ratio [3]: 1.8
NCCCCc1cn(-c2ccc(-c3nc(-c4ccccc4)c(-c4ccccc4)s3)c(OCCN3CCNC3=O)c2)nn1	inactive		
NCCCCc1cn(-c2ccc(-c3nc(-c4ccc(Oc5ccccc5)cc4)c(-c4ccccc4)s3)c(OCCN3CCNC3=O)c2)nn1		≥ 3.3	
NCCCc1cn(-c2ccc(-c3nc(CCc4ccc(-c5ccccc5)cc4)cs3)c(OCCN3CCNC3=O)c2)nn1.O=C(O)C(F)(F)F			Activity [5]: 100%
NCCNCc1nccn1-c1ccc(-c2nc(CCc3ccc(-c4ccccc4)cc3)cs2)c(OCCN2CCNC2=O)c1			inhibition [6]: 32%
NCCCCc1cn(-c2ccc(-c3nc(CCc4ccc5ccccc5c4)cs3)c(OCCN3CCNC3=O)c2)nn1	inactive		
NCCCCc1cn(-c2ccc(-c3nc(CCc4ccc(-c5ccccc5)cc4)cs3)c(OCCN3CCNC3=O)c2)nn1.O=C(O)C(F)(F)F	inactive		Activity [5]: 100%
NCCCCc1cn(-c2ccc(-c3nc(CCc4ccc(-c5ccccc5)cc4)c(-c4ccccc4)s3)c(OCCN3CCNC3=O)c2)nn1		1.3	
NCCNCc1nccn1-c1ccc(-c2nc(CCc3ccc4ccccc4c3)cs2)c(OCCN2CCNC2=O)c1		2.1	inhibition [6]: 26%; selectivity ratio [3]: 2.1
NCCCCc1cn(-c2ccc(-c3nc(CCc4ccc(Oc5ccccc5)cc4)c(-c4ccccc4)s3)c(OCCN3CCNC3=O)c2)nn1		< 1	
COc1cc(-n2cc(CCCCN)nn2)ccc1-c1nc(CCc2ccc(-c3ccccc3)cc2)cs1		1.9	
NCCCCc1cn(-c2ccc(-c3nc(-c4ccc(-c5ccccc5)cc4)c(-c4ccccc4)s3)c(OCCN3CCNC3=O)c2)nn1		1.8	
NCCCCc1cn(-c2ccc(-c3nc(-c4ccccc4)cs3)c(OCCN3CCNC3=O)c2)nn1	inactive		

Source: ChEMBL document CHEMBL4823264, “Efficient Dimerization Disruption of Leishmania infantum Trypanothione Reductase by Triazole-phenyl-thiazoles” (J Med Chem, 2021)
